Reference: ChEMBL document CHEMBL1146016, “Synthesis and structure-activity relationships of 3,4-diaminocyclobut-3-ene-1,2-dione CXCR2 antagonists” (Bioorg Med Chem Lett, 2006)

Key:
[1] = target: T1, C-X-C chemokine receptor type 2 (Homo sapiens, UniProt P25025); test: Displacement of [125I]IL8 from human CXCR2 expressed in CHO cells; type: cell-based
T1 sequence (P25025 whole entry): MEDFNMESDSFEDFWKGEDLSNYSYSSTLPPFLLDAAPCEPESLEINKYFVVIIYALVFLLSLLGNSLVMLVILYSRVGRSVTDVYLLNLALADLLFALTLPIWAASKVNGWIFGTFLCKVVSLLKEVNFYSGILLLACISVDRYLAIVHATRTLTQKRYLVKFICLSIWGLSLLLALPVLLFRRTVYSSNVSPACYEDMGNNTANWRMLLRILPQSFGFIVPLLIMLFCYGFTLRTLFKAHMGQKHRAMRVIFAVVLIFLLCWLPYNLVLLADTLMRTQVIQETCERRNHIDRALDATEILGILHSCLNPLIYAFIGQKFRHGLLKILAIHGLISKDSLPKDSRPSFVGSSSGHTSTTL

[2] = Metabolic stability in rat liver microsome after 30 min at 37 degreeC; type: ADME; settings: liver microsomes, read-out: Stability
Procedure, shortened: (§1)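 Liver microsomes (human or rat) incubated with compound at 1 µM final for 30 min at 37 °C in 100 mM potassium phosphate pH 7.4 with 1 mM β-NADPH; reported as percent parent remaining; means ± SD of two or more measurements.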

[3] = Permeability across Caco-2 cell membrane; type: ADME, cell-based; settings: human
Procedure, shortened: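 Caco-2 monolayers in a commercial HTS Caco-2 system run per kit instructions; apicalto-basolateral apparent permeability (nm/s), binned as low or high predicted absorption; means ± SD of two or more measurements.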

[4] = Metabolic stability in human liver microsome after 30 min at 37 degreeC; type: ADME; settings: liver microsomes, read-out: Stability; procedure, shortened: as §1

Row | Compound | IC50 [1] [nM] | further results
1 | CN(c1ccccc1O)c1c(Nc2ccccc2)c(=O)c1=O | 28600 | –
2 | O=c1c(O)c(Nc2ccc([N+](=O)[O-])cc2)/c1=N/c1ccccc1 | 8600 | –
3 | O=c1c(O)c(Nc2cc([N+](=O)[O-])ccc2O)/c1=N/c1ccccc1 | 56 | –
4 | N#Cc1ccc(Nc2c(O)c(=O)/c2=N\c2ccccc2)c(O)c1 | 3 | –
5 | O=C(O)c1cccc(/N=c2\c(O)c(O)\c2=N/c2ccccc2)c1O | 1000 | –
6 | CN(C)C(=O)c1cccc(/N=c2\c(O)c(O)\c2=N/C(C)(C)C)c1O | 14 | –
7 | CN(C)C(=O)c1cccc(/N=c2\c(O)c(O)\c2=N/CCc2ccccc2)c1O | 926 | –
8 | CN(C)C(=O)c1cccc(/N=c2\c(O)c(O)\c2=N/c2ccccc2)c1O | 2 | remaining at 0.5 h [2]: 67%; Papp [3]: 2.4 ×10⁻⁶ cm/s; remaining at 0.5 h [4]: 64%
9 | CN(C)C(=O)c1cccc(/N=c2\c(O)c(O)\c2=N/Cc2ccco2)c1O | 41 | –
10 | CN(C)C(=O)c1cccc(/N=c2\c(O)c(O)\c2=N/C2CCCCC2)c1O | 10 | –
11 | CN(C)C(=O)c1cccc(/N=c2\c(O)c(O)\c2=N/[C@@H]2CCc3ccccc32)c1O | 548 | –
12 | CCNC(=O)c1cccc(/N=c2\c(O)c(O)\c2=N/c2ccccc2)c1O | 65 | –
13 | CCC(CC)/N=c1\c(O)c(O)\c1=N/c1cccc(C(=O)N(C)C)c1O | – | remaining at 0.5 h [2]: 75%; Papp [3]: 12 ×10⁻⁶ cm/s; remaining at 0.5 h [4]: 82%
14 | CN(C)C(=O)c1cccc(/N=c2\c(O)c(O)\c2=N/C2CCCC2)c1O | 8 | remaining at 0.5 h [2]: 56%; Papp [3]: 10.1 ×10⁻⁶ cm/s; remaining at 0.5 h [4]: 72%
15 | NC(=O)c1cccc(/N=c2\c(O)c(O)\c2=N/c2ccccc2)c1O | 34 | –
16 | CN(C)C(=O)c1cccc(/N=c2/c(N(C)c3ccccc3)c(O)c2=O)c1O | 7200 | –
17 | CC(C)/N=c1\c(O)c(O)\c1=N/c1cccc(C(=O)N(C)C)c1O | 10 | –
18 | CNC(=O)c1cccc(/N=c2\c(O)c(O)\c2=N/c2ccccc2)c1O | 22 | –
19 | N#Cc1ccc(O)c(Nc2c(O)c(=O)/c2=N\c2ccccc2)c1 | 74 | –
20 | O=C(O)c1ccc(/N=c2\c(O)c(O)\c2=N/c2ccccc2)c(O)c1 | 3100 | –
21 | O=c1c(O)c(Nc2ccc([N+](=O)[O-])cc2O)/c1=N/c1ccccc1 | 36 | –
22 | COC(=O)c1cccc(/N=c2\c(O)c(O)\c2=N/c2ccccc2)c1O | 53 | –
23 | CN(C)C(=O)c1cc(Cl)cc(/N=c2\c(O)c(O)\c2=N/c2ccccc2)c1O | 2 | –
24 | O=c1c(O)c(Nc2ccccc2)/c1=N/c1ccccc1O | 476 | –
25 | CN(C)C(=O)c1cccc(/N=c2\c(O)c(O)\c2=N/C2CCOCC2)c1O | 171 | –
26 | O=C(NCc1ccccc1)c1cccc(Nc2c(O)c(=O)/c2=N\c2ccccc2)c1O | 139 | –
